T cruzi repl: T. cruzi replication inhibition. T. cruzi beta-gal in NIH3T3, luminescence, 90 h. inhibition, % (no concentration beside the values). 300,000 compounds, 1.4% hits;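 active means mean inhibition across valid replicates above about 55%, limit read from the data; inconclusive means mean below that limit but half or more replicates reach it; inactive means mean below it, under half of replicates reach it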;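 further: signal also drops with host cell toxicity which is not excluded here; 0% = plate median of DMSO wells and 100% = zero luminescence signal; higher percent means less beta-gal luminescence so fewer parasites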
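assay system = mouse NIH/3T3 fibroblasts infected with β-gal-expressing T. cruzi Tulahuen C4 | input = 5,000 NIH/3T3 host cells per well | buffer or medium = DMEM plus 2% FBS | timing = 3 h host attachment, then at least 90 h co-culture | measured by = GalScreen luminescence, 60 min | evaluation = luminescence reflecting intracellular parasite burden, expressed as percent inhibition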
CSC inhib: blocks cancer stem cells; inhibition, % at 7.5 µM; AID 2717; cancer stem cell-like cells viability, luminescence; 300,000 compounds, 1.1% hits; in the data active means inhibition above about 75%; inconclusive means no clear call, values can overlap the other calls; tested in HMLE shEcad cells
Mdm2-MdmX inh: disrupts the human Mdm2-MdmX interaction | SaOS-2 split-luciferase Mdm2/MdmX complementation, luminescence | AID 485346 | inhibition, % at 8 µM | 330,000 compounds, 3% hits;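 active means inhibition of at least 50% at 8 µM in the primary screen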
NALP3 yeast inh: blocks the NALP3 inflammasome reconstituted in yeast; AID 2825; inhibition, % at 10 µM; Yeast reconstituted NLRP3/ASC/caspase-1, beta-gal luminescence, 24 h; 330,000 compounds, 0.39% hits;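 active means inhibition of 50% or more; inactive means inhibition below 50%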;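 further: plate controls were induced DMSO wells for no effect and uninduced yeast grown without galactose for full effect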
Beta cell apopt: blocks beta cell apoptosis; protection from apoptosis, % (no concentration beside the values); 300,000 compounds, 0.8% hits; AID 435005; INS-1E cytokine-induced death, ATP luminescence, 48 h; percent of positive-control rescue, neutral wells zero;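 active means Every replicate reaches about 75%, or at least half do and their mean reaches it too, limit read from the data; inconclusive means At least half of replicates reach the limit but their mean does not; inactive means Under half of replicates reach the limit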;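 further: 0% = cytokine-treated negative control wells and 100% = positive control rescue; higher means more ATP so stronger rescue from cytokine killing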
Calb FLC: C. albicans growth modulation with fluconazole; C. albicans CaCi-2 + fluconazole, Alamar Blue growth, 48 h; growth inhibition, % (test concentration not listed); 300,000 compounds, 0.57% hits; AID 1979;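 active means growth inhibition above about 58% in most replicates, limit read from the data, passing the limit was not always enough; inconclusive means exactly half the replicates above a set limit; inactive means most replicates below a set limit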;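 further: all wells also contain fluconazole at 8 µg/ml as a sub-toxic cotreatment; 0% = median of DMSO wells and 100% = median of geldanamycin control wells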
Mdm2-MdmX conf: confirmation of human Mdm2/MdmX interaction inhibitors | shares compounds with Mdm2-MdmX inh | Mdm2-MdmX binding, luminescent assay | inhibition, % at 8 µM | 10,000 compounds, 55% hits | AID 489028; in the data active means inhibition above about 40%
FLuc counter: full-length luciferase inhibition in Mdm2/MdmX counter-screen | shares compounds with Mdm2-MdmX inh | SaOS-2 full-length luciferase counterscreen, luminescence | inhibition, % at 8 µM | 6,200 compounds, 77% hits | AID 504607;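 active means mean inhibition at 8 µM reaching about 37%, which flags the compound as non-specific, limit read from the data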;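 further: p53-null SaOS-2 cells with luciferase driven by a doxycycline-inducible promoter; compound on cells about two nights before reading with doxycycline added after day one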
An asterisk follows results filed as active. Most compounds without a hit are left out; they make up all but 5.3% or so of the library.

CCOC(=O)c1nnn(-c2nonc2-n2cccc2)c1CCl was read as T cruzi repl -27, CSC inhib -15, Mdm2-MdmX inh -6, NALP3 yeast inh 9, Beta cell apopt -9 and Calb FLC -11.
For Cc1ccc(-c2c3c(nc4sc(C(N)=O)c(N)c24)CCC3)cc1 the results were T cruzi repl 17, CSC inhib -8, Mdm2-MdmX inh 56*, NALP3 yeast inh 7, Beta cell apopt -42, Calb FLC -5, Mdm2-MdmX conf 55* and FLuc counter 47*.
For CCOC(=O)c1ccc(NC(=O)Cn2ncc(Cl)c(Cl)c2=O)cc1 the results were T cruzi repl 56*, CSC inhib 90*, Mdm2-MdmX inh 89*, NALP3 yeast inh 10, Beta cell apopt 8, Calb FLC 64, Mdm2-MdmX conf 100* and FLuc counter 51*.
Screening CC(C)C(=O)N1CCN(c2ccc(NC(=O)c3cccs3)cc2Cl)CC1 returned T cruzi repl 19, CSC inhib 12, Mdm2-MdmX inh 19, NALP3 yeast inh 13, Beta cell apopt 10 and Calb FLC 9.
Screening COc1cc(/C=C(\C#N)C(=O)NCc2ccccc2)ccc1OCc1ccc(C(=O)O)cc1 returned T cruzi repl 1, CSC inhib -1, Mdm2-MdmX inh -8, NALP3 yeast inh 3, Beta cell apopt 5 and Calb FLC -8.
For O=C(NNC(=O)c1nn(-c2ccc(F)cc2)ccc1=O)c1ccc(C(F)(F)F)cc1 the results were CSC inhib 7, Mdm2-MdmX inh 9, NALP3 yeast inh 19 and Calb FLC 1.
`CCOC(=O)CN=C/C(C(C)=O)=C(/C)O` gave T cruzi repl -7, CSC inhib -8, Mdm2-MdmX inh -19, NALP3 yeast inh 15, Beta cell apopt -3 and Calb FLC -6.
For CCN(C(=O)COC(=O)c1c(C)nn(-c2ccccc2)c1C)C1CCS(=O)(=O)C1 (centres undefined) the results were T cruzi repl -6, CSC inhib 2, Mdm2-MdmX inh 12, NALP3 yeast inh 26, Beta cell apopt 2 and Calb FLC -5.
Screening COC(=O)c1ccccc1S(=O)(=O)NNC(=O)C1COc2ccccc2O1 (centres undefined) returned Mdm2-MdmX inh 6 and NALP3 yeast inh 42.
CC(=O)Nc1ccc(Nc2nc(-c3sc(NC(C)=O)nc3C)cs2)cc1 was read as T cruzi repl -4, CSC inhib 2, Mdm2-MdmX inh 58*, NALP3 yeast inh 17, Beta cell apopt -12, Calb FLC -2 and Mdm2-MdmX conf 23.
Screening C=C(C)Cn1c(SCC(=O)N/N=C/c2c(O)ccc3ccccc23)nc2ccccc2c1=O returned T cruzi repl 27, CSC inhib 103*, Mdm2-MdmX inh 83*, NALP3 yeast inh 23, Beta cell apopt 47, Calb FLC 2, Mdm2-MdmX conf 56* and FLuc counter 31.
`COc1ccccc1N=C(C)C1=C(O)CSC1=O` gave T cruzi repl 4, CSC inhib 6, Mdm2-MdmX inh 15, NALP3 yeast inh 24, Beta cell apopt 2 and Calb FLC 3.
For Cc1ccc(OCCSCc2nnc(NC(=O)Nc3cccc(Cl)c3)s2)cc1 the results were T cruzi repl 6, CSC inhib 51, Mdm2-MdmX inh 92*, NALP3 yeast inh 1, Beta cell apopt 6, Calb FLC -12, Mdm2-MdmX conf 82* and FLuc counter 97*.
`O=S(=O)(NC1CCCC1)c1ccc(S(=O)(=O)N2CCN(c3ccccc3)CC2)cc1` gave T cruzi repl 4, CSC inhib 7, Mdm2-MdmX inh 17, NALP3 yeast inh 15 and Calb FLC -13.
`COc1cc(C2C(C(=O)c3cc4ccccc4o3)=C(O)C(=O)N2c2cc(C)on2)cc(OC)c1OC` (centres undefined) gave T cruzi repl -21, CSC inhib -5, Mdm2-MdmX inh 11, NALP3 yeast inh -5, Beta cell apopt -4 and Calb FLC 4.
For CCC(=O)Nc1ccc(-c2cc(-c3ccccc3)nc(-c3ccc(NC(=O)CC)cc3)n2)cc1 the results were T cruzi repl 17, CSC inhib -4, Mdm2-MdmX inh 84*, NALP3 yeast inh 28, Beta cell apopt 17, Calb FLC 6, Mdm2-MdmX conf 38 and FLuc counter 64*.
For Cc1cc(SCC(=O)N/N=C/c2ccc(O)cc2O)nc2ccccc12 the results were T cruzi repl 69*, CSC inhib 133*, Mdm2-MdmX inh 74*, NALP3 yeast inh 23, Beta cell apopt 37, Calb FLC 8, Mdm2-MdmX conf 73* and FLuc counter 32.
Screening Cc1ccc(-n2c(O)c(/C=N/Nc3ccc(S(=O)(=O)N4CCOCC4)cc3[N+](=O)[O-])c3ccccc3c2=O)c(C)c1 returned T cruzi repl 5, CSC inhib -8, Mdm2-MdmX inh 55*, NALP3 yeast inh 20, Beta cell apopt 30, Calb FLC 7 and Mdm2-MdmX conf 26.
Screening C/C(=N\NC(=S)Nc1ccc(F)cc1)c1ccc2c(c1)OCCO2 returned T cruzi repl 43, CSC inhib 76*, Mdm2-MdmX inh 64*, NALP3 yeast inh 22, Beta cell apopt 11, Calb FLC 3, Mdm2-MdmX conf 62* and FLuc counter 56*.
`CCOC(=O)c1ccc(NC(=O)CSc2ccc(-c3ccccn3)nn2)cc1` gave T cruzi repl 34, CSC inhib 3, Mdm2-MdmX inh 70*, NALP3 yeast inh 14, Beta cell apopt 5, Calb FLC 0, Mdm2-MdmX conf 53* and FLuc counter 59*.
For CCOC(=O)C1=C(N)n2c(s/c(=C\c3ccco3)c2=O)=C(C(=O)OCC)C1c1ccco1 (centres undefined) the results were T cruzi repl 10, CSC inhib 69, Beta cell apopt 12 and Calb FLC 17.
`COc1cccc(/C=C2\SC(=S)N(CCCC(=O)NC3=NCCS3)C2=O)c1` gave T cruzi repl 7, CSC inhib 14, Mdm2-MdmX inh 63*, NALP3 yeast inh 13, Beta cell apopt -9, Calb FLC 0 and Mdm2-MdmX conf 15.
Screening CC(C)(C)c1ccc(C(=O)c2c[nH]c(C(=O)NCCCN3CCOCC3)c2)cc1 returned T cruzi repl -11, CSC inhib -8, Mdm2-MdmX inh 4, NALP3 yeast inh 16 and Calb FLC 17.
O=C(C1=C[C@@H](c2ccc(Br)cc2)C[C@@H](OCCCCO)O1)N1CCN(Cc2ccccc2)CC1 was read as T cruzi repl 9, CSC inhib 34, Mdm2-MdmX inh 55*, NALP3 yeast inh 3, Beta cell apopt 56, Calb FLC -7, Mdm2-MdmX conf 50* and FLuc counter 66*.
`N#C/C(=N\Nc1ccc(F)cc1)C(=O)C1CC1` gave T cruzi repl -6, CSC inhib 39, Mdm2-MdmX inh 17, NALP3 yeast inh 4, Beta cell apopt 6 and Calb FLC 28.
